Results from ChEMBL document CHEMBL3046149, “Synthesis, fungicidal activity, and sterol 14α-demethylase binding interaction of 2-azolyl-3,4-dihydroquinazolines on Penicillium digitatum” (J Agric Food Chem, 2013).
≈ marks a conversion by molar mass, not a printed value.

Assays:
Penicillium digitatum [1] = assay: Fungicidal activity against Penicillium digitatum assessed as inhibition of mycelium measured after 48 hr; format: functional, organism-based
Method in brief: (§1)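 Poisoned-agar test on P. digitatum. Compounds in DMSO were mixed into molten agar at about 45–50 °C, at 1–50 μg/mL. Blank medium was the control. 5 mm plugs taken from the margins of actively growing mycelial colonies were placed at plate centres. Plates were run in triplicate at 26 °C in darkness. Colony diameter was read at 48 h; inhibition % = (control − treated diameter)/control diameter.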

Penicillium digitatum [2] = assay: Fungicidal activity against Penicillium digitatum assessed as inhibition of mycelium at 1 ug/ml measured after 48 hr; format: functional; method in brief: as §1
Penicillium digitatum [3] = assay: Fungicidal activity against Penicillium digitatum assessed as inhibition of mycelium at 50 ug/ml measured after 48 hr; format: functional; method in brief: as §1
Penicillium digitatum [4] = assay: Fungicidal activity against Penicillium digitatum assessed as inhibition of mycelium at 10 ug/ml measured after 48 hr; format: functional; method in brief: as §1
Penicillium digitatum [5] = assay: Fungicidal activity against Penicillium digitatum assessed as inhibition of mycelium at 5 ug/ml measured after 48 hr; format: functional; method in brief: as §1
[6] = target: T1, P450 sterol 14-alpha-demethylase (Penicillium digitatum, UniProt E3SW77); assay: Binding affinity to Penicillium digitatum CYP51
T1 sequence (E3SW77 whole entry): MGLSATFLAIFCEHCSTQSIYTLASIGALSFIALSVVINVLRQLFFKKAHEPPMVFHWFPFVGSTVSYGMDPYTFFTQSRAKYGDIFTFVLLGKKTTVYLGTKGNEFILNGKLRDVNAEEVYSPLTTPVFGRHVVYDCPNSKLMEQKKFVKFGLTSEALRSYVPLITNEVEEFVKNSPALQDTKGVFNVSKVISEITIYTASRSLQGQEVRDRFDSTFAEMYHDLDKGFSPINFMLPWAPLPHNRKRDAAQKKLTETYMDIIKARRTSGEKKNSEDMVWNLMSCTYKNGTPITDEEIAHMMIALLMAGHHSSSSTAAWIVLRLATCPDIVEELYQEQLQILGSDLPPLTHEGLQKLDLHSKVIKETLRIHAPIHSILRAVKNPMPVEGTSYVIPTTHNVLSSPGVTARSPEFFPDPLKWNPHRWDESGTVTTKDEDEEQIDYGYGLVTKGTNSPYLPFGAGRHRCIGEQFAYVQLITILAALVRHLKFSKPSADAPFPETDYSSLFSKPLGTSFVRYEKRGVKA
Method in brief: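 Recombinant His-tagged P. digitatum CYP51 from E. coli BL21(DE3), Ni-NTA purified, in 100 mM PBS pH 7.2. Difference spectra at 350−500 nm were recorded 1 min after adding compound at room temperature, with DMSO below 0.5%. Kd came from a Hanes−Woolf plot of [I] versus [I]/ΔA, using Amax from the saturated absorbance shift.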

Penicillium digitatum [7] = assay: Fungicidal activity against Penicillium digitatum assessed as inhibition of mycelium at 25 ug/ml measured after 48 hr; format: functional; method in brief: as §1
Penicillium digitatum [8] = assay: Antifungal activity against Penicillium digitatum assessed as growth inhibition

Row | SMILES | IC50 (Penicillium digitatum [1]) [µg/mL] | inhibition at 1 µg/mL (Penicillium digitatum [2]) [%] | inhibition at 50 µg/mL (Penicillium digitatum [3]) [%] | inhibition at 10 µg/mL (Penicillium digitatum [4]) [%] | inhibition at 5 µg/mL (Penicillium digitatum [5]) [%] | Kd [6] [µM] | inhibition at 25 µg/mL (Penicillium digitatum [7]) [%] | IC50 (Penicillium digitatum [8]) [µM]
1 | CC(=O)CC1c2ccccc2N=C(n2ccnc2)N1C(C)C (configuration not stated) | 126 (≈ 425 µM) | 0 | 28 | 15 | 4 | – | – | –
2 | CCCCN1C(n2ccnc2)=Nc2ccccc2C1CC(C)=O (configuration not stated) | 15.6 (≈ 50.2 µM) | 5 | 100 | 29 | 14 | 13.3 | 57 | 50.2
3 | CC(=O)CC1c2ccccc2N=C(n2ccnc2)N1c1ccc(Cl)cc1 (configuration not stated) | 10.4 (≈ 28.5 µM) | 0 | 100 | 35 | 14 | 2.91 | 100 | 28.5
4 | CC(=O)CC1c2ccccc2N=C(n2ccnc2)N1c1ccc(F)cc1 (configuration not stated) | 4.14 (≈ 11.9 µM) | 9 | 100 | 86 | 52 | 0.976 | 100 | 11.9
5 | CC(=O)CC1c2ccccc2N=C(n2ccnc2)N1c1ccccc1 (configuration not stated) | 5.06 (≈ 15.3 µM) | 8 | 100 | 61 | 29 | – | – | –
6 | CC(=O)CC1c2cc(Cl)ccc2N=C(n2ccnc2)N1c1ccc(F)cc1 (configuration not stated) | 7.12 (≈ 18.6 µM) | 9 | 100 | 64 | 21 | 2.4 | 100 | 18.6
7 | CC(=O)CC1c2cc(Cl)ccc2N=C(n2cncn2)N1c1ccccc1 (configuration not stated) | > 50 | – | 8 | – | – | – | – | –
8 | CC(=O)CC1c2cc(Cl)ccc2N=C(n2cncn2)N1C(C)C (configuration not stated) | > 50 | – | 17 | – | – | – | – | –
9 | CC(=O)CC1c2ccccc2N=C(n2cncn2)N1c1ccccc1 (configuration not stated) | 129 (≈ 389 µM) | 0 | 24 | 11 | 0 | – | – | –
10 | CC(=O)CC1c2ccccc2N=C(n2cncn2)N1c1cccc(C)c1 (configuration not stated) | 60.1 (≈ 174 µM) | 0 | 44 | 19 | 12 | – | – | –
11 | CC(=O)CC1c2ccccc2N=C(n2cncn2)N1c1ccc(Cl)cc1 (configuration not stated) | > 50 | – | 10 | – | – | – | – | –
12 | CC(=O)CC1c2ccccc2N=C(n2cncn2)N1c1ccc(F)cc1 (configuration not stated) | > 50 | – | 14 | – | – | – | – | –
13 | CC(=O)CC1c2ccccc2N=C(n2cncn2)N1C(C)C (configuration not stated) | > 50 | – | 10 | – | – | – | – | –
14 | CC(C)(C)C(=O)CC1c2ccccc2N=C(n2cncn2)N1c1ccccc1 (configuration not stated) | 90 (≈ 241 µM) | 0 | 35 | 15 | 8 | – | – | –
15 | Cc1cccc(N2C(n3cncn3)=Nc3ccccc3C2CC(=O)C(C)(C)C)c1 (configuration not stated) | 67.1 (≈ 173 µM) | 0 | 40 | 22 | 8 | – | – | –
16 | CC(=O)CC1c2cc(Cl)ccc2N=C(n2ccnc2)N1C(C)C (configuration not stated) | 128 (≈ 387 µM) | 0 | 30 | 12 | 8 | – | – | –
17 | CC(C)(C)C(=O)C(Oc1ccc(Cl)cc1)n1cncn1 (configuration not stated) [TRIADIMEFON] | – | 0 | 100 | 60 | 27 | – | 100 | –
